The record followed here is publication PMC3755765 (ChemMedChem, 2013).

pIC50: −log10 of the molar value. In brackets after ≈: the same amount, converted by molar mass. Several values for one entry are separate records, joined by “and”; a condition that tells them apart may be missing. Equal entries are not always repeated. Entries after “also recorded” stand apart in the source; their conditions may differ. Where two headings read alike, the source gives them in different places.

As usually defined, the MIC50 is the lowest concentration that inhibits either 50% of growth or 50% of the strains tested, depending on the study. For orientation: IC50 means the midpoint of a concentration-inhibition curve. What is called half-life is how long it takes for the measured level to halve. A high value points to slow decline. As a reminder, the Papp is a coefficient for how fast a substance crosses the barrier. Read a high Papp as fast passage.

The subject of data set [1] is T. gondii tachyzoites. The experiment in a line: Parasite tissue culture assay: inhibition of T. gondii tachyzoites in HFF. Type of data set: cell-based, Toxoplasma gondii. The note with it: for MIC50 / pIC50: Toxoplasma gondii; for Activity in the parasite-based assay: T. gondii tachyzoites.
The target of data set [2] is T1, TgENR (Toxoplasma gondii, UniProt Q6UCJ9).
T1 sequence (Q6UCJ9 28-417): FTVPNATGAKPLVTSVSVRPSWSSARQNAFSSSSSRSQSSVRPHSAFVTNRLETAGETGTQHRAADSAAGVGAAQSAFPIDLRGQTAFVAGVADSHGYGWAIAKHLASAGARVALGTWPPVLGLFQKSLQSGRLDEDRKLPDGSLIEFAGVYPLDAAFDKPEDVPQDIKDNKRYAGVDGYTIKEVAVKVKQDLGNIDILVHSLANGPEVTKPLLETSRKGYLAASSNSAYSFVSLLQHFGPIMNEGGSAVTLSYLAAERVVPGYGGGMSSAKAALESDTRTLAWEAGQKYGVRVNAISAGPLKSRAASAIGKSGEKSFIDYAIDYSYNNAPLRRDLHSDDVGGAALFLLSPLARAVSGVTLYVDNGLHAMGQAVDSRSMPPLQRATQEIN
The experiment in a line: TgENR enzyme assay. The note with it: for inhibition at 1 µM: read-out: Cpd. conc. [1 μM]/% Inh.: percentage of inhibition of TgENR; for Activity in the enzyme-based assay: purified TgENR. Format: biochemical.

The test system of data set [3] is P. falciparum strain D6 (CDC/Sierra Leone). The experiment in a line: Malaria SYBR Green I-based fluorescence assay, strain D6. Format: cell-based. Particulars: Plasmodium falciparum, D6, 72 h, read-out: SYBR Green D6 IC50. The method in brief:
(§1)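 Late-ring or early-trophozoite parasites at 0.3% starting parasitemia and 2% hematocrit were added to plates predosed with quadruplicate 12-point two-fold dilutions in DMSO (final […]), with mefloquine as reference. Plates were incubated 72 h at 37°C under 5% CO2/5% O2/90% N2, lysed with Tris/EDTA/Triton X/saponin buffer with SYBR Green I (final 10x), kept dark 24 h at RT, and read as RFU. A chloroquine batch control at 2000 ng/ml validated each run.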

The test system of data set [4] is P. falciparum strain TM91C235 (WRAIR, Thailand, chloroquine resistant). The experiment in a line: Malaria SYBR Green I-based fluorescence assay, strain TM91C235. Type of data set: cell-based. Particulars: Plasmodium falciparum, 72 h, read-out: SYBR Green C235 IC50. A digest of the protocol:
as §1

The test system of data set [5] is Human Foreskin Fibroblasts (HFF). The data set is described as follows: Toxicity for host cells. The note with it: for Parasite tissue culture assay HFF (HFF toxicity): human foreskin fibroblasts, highest concentration tested 10 μM.
The subject of data set [6] is Caco-2. The data set is described as follows: Experimental Caco-2 permeability. Particulars: experimental, Contract Research Organization.
Data set [7] deals with T. gondii. The experiment in a line: T. gondii mouse infection model. Type of data set: in vivo. The note with it: mice; for Effect on parasite burden compared to triclosan (Xenogen camera images): 10mg/ml; for Effect on parasite growth in vivo: 50mg/kg (results not shown).
Data set [8] can be described thus: Toxicity in mice. Format: in vivo.
The nature of data set [9]: Intrinsic clearance in human cryopreserved hepatocytes. Particulars: human. Type of data set: in vitro ADME.
The test system of data set [10] is human cryopreserved hepatocytes. The description is as above. Format: in vitro ADME.
Data set [11] is described as follows: Intrinsic clearance in human liver microsomes. Format: in vitro ADME. A general note: Liver microsomes are a subcellular fraction often used to study metabolism.
A short description of data set [12]: Experimental Caco-2 permeability. Particulars: human, Caco-2. A general note: Caco-2 cells form a polarised layer with tight junctions and transporters.
Data set [13] in a line: in vitro. The note with it: human, Caco-2.
[14] abbreviates: 72 h, read-out: Parasite tissue culture assay MIC50.
[15] abbreviates: 75 mg/kg, day 5 after infection, 75 mg/kg.

Consider `CCCCN(CCCC)C(=O)c1ccc(Oc2ccc(Cl)cc2Cl)c(O)c1` [Compound 30b, 4-(2,4-Dichlorophenoxy)-3-hydroxy-N,N-dibutylbenzamide], for which the MIC50 in data set [1] (setting [14]) is over 10 µM. In addition, the inhibition at 1 µM in data set [2] amounted to 44%. The IC50 in data set [3] is 400 nM and 0.166 µg/mL; in [4], 600 nM and 0.247 µg/mL. Further, the “Parasite tissue culture assay HFF (HFF toxicity)” value (“Parasite tissue culture assay HFF” below) in data set [5] was over 10 µM.

On to `COc1cc2c(c(OC)c1OC)-c1ccc(OC)c(=O)cc1[C@@H](NC(C)=O)CC2` [colchicines, reference compound], for which the Caco-2 permeability in data set [6] was 0.1 ×10⁻⁶ cm/s.

For `Cc1cc(CC(=O)NCc2ccc(Oc3ccc(Cl)cc3O)c(Cl)c2)on1` [Compound 37c, N-[3-Chloro-4-(4-chloro-2-hydroxyphenoxy)benzyl]-2-(3-methyl-1,2-oxazol-5-yl)acetamide], the MIC50 in [1] (setting [14]) was over 10 µM. Moreover, the inhibition at 1 µM in data set [2] was determined as 96%. Moreover, in data set [7] (10 mg/kg), the “Effect on parasite burden in vivo” value was “neither of those analogs reduced the parasite burden; also recorded: no effect”. Further, in data set [7], the “Effect on parasite burden compared to triclosan (Xenogen camera images)” value is “reduced effect” and the “Effect on parasite growth in vivo” value is given as “not evident”. The “Effect on parasite burden in vivo” value in data set [7] (setting [15]) is “protected the mice by decreasing parasite burden; also recorded: effective in reducing parasite burden”. In addition, the “Toxicity in mice relative to triclosan (fold less toxic)” value in [8] is reported as 10 fold.

With `CCCCCCNC(=O)c1ccc(Oc2ccc(Cl)cc2Cl)c(O)c1` [Compound 30d, 4-(2,4-Dichlorophenoxy)-N-hexyl-3-hydroxybenzamide], in data set [1] (setting [14]), the MIC50 was over 10 µM. The inhibition at 1 µM in [2] was 30%. Besides, the half-inhibitory concentration (IC50) in data set [3] and in data set [4] was over 2 µg/mL throughout. The “Parasite tissue culture assay HFF” value in data set [5] was over 10 µM.

Consider `Oc1cc(Cl)ccc1Oc1ccc(Cn2ccnn2)cc1Cl` [Compound 16c, 5-Chloro-2-[2-chloro-4-[(1H-1,2,3-triazol-1-yl)methyl]phenoxy]phenol], for which the MIC50 in [1] (setting [14]) was 0.25 µM (≈ 0.084 µg/mL). For the same compound, the pIC50 in data set [1] (read-out: IC50 (MIC50) against Toxoplasma gondii tachyzoites) is 6.60. In addition, the inhibition at 1 µM in data set [2] was 91%. The “Effect on parasite burden in vivo” value in [7] (10 mg/kg) is “neither of those analogs reduced the parasite burden; also recorded: no effect”; in [7] (setting [15]), “protected the mice by decreasing parasite burden; also recorded: effective in reducing parasite burden”. Also, the “Effect on parasite burden compared to triclosan (Xenogen camera images)” value in [7] is listed as “reduced effect”. Besides, in data set [7], the “Effect on parasite growth in vivo” value is on record as “not evident”. Further, the results for the half-life in data set [9] and in [11] were 29 min and over 60 min, respectively. The compound further gave a Compound left unmetabolized in [10] (after 60 min) of 20%. For the same compound, the Compound remained intact in data set [10] (after 120 min) was 5%. Also, the “Toxicity in mice relative to triclosan (fold less toxic)” value in data set [8] is reported as 10 fold. The same compound showed a Papp in [12] of 26.3 ×10⁻⁶ cm/s. Also, the “Toxicity to the host cells” value in data set [5] is recorded as “without apparent toxicity to the host cells”. Besides, the “Parasite tissue culture assay HFF” value in data set [5] is over 10 µM.

As to `CCC(=O)c1ccc(Oc2ccc(Cl)cc2Cl)c(O)c1` [Compound 43a, 1-[4-(2,4-Dichlorophenoxy)-3-hydroxyphenyl]propan-1-one], in data set [1], the “Activity in the parasite-based assay” value is “ineffective”. Further, the pIC50 in data set [1] (setting [14]) was under 5.00. For the same compound, in [2], the “Activity in the enzyme-based assay” value was “only weak activity; also recorded: only weak inhibition” and the inhibition at 1 µM amounted to 85%. Further, the IC50 in data set [3] was 2.75 µM and 0.857 µg/mL. The IC50 in [4] was over 2 µg/mL. Further, in data set [5], the “Parasite tissue culture assay HFF” value was over 10 µM.

Turning to `Oc1cc(Cl)ccc1Oc1ccc(Cl)cc1Cl` [Triclosan, triclosan, reference compound], in data set [1] (setting [14]), the pIC50 is 6.60 and the MIC50 worked out at 3 µM (≈ 0.869 µg/mL). For the same compound, in [2], the inhibition at 1 µM turned out to be 97%. Further, in [7] (10 mg/kg), the “Effect on parasite burden in vivo” value is “effective; also recorded: demonstrated efficacy”. The “Parasite tissue culture assay HFF” value in data set [5] was over 10 µM.

`O=C(Nc1ccccc1)c1ccc(Oc2ccc(Cl)cc2Cl)c(O)c1` [Compound 30a, 4-(2,4-Dichlorophenoxy)-3-hydroxy-N-phenylbenzamide]: the MIC50 in [1] (setting [14]) is over 10 µM. Also, in data set [2], the inhibition at 1 µM stood at 7%. Moreover, the IC50 in data set [3] and in data set [4] was over 2 µg/mL in each case. Also, the “Parasite tissue culture assay HFF” value in [5] is over 10 µM.

`Oc1cc(CNC2CCCCC2)ccc1Oc1ccc(Cl)cc1Cl` [Compound 39b, 5-[(Cyclohexylamino)methyl]-2-(2,4-dichlorophenoxy)phenol]: the “Activity in the parasite-based assay” value in data set [1] is reported as “activity comparable to or better than that of triclosan”. Also, in data set [1] (setting [14]), the MIC50 came out at 4 µM (≈ 1.47 µg/mL). Further, in data set [2], the “Activity in the enzyme-based assay” value was “completely inactive” and the inhibition at 1 µM is 34%. In addition, in [3], the IC50 is 30 nM and 0.0119 µg/mL. Besides, in data set [4], the IC50 was 80 nM and 0.0276 µg/mL. In addition, the “Parasite tissue culture assay HFF” value in data set [5] is over 10 µM.

Regarding `Oc1cc(CNc2ccccc2)ccc1Oc1ccc(Cl)cc1Cl` [Compound 39a, 2-(2,4-Dichlorophenoxy)-5-[(phenylamino)methyl]phenol], the MIC50 in data set [1] (setting [14]) turned out to be 10 µM (≈ 3.6 µg/mL). The pIC50 in [2] was 6.89. Moreover, in data set [2], the inhibition at 1 µM is 96%. Also, the IC50 was 4.56 µM and 1.64 µg/mL in data set [3]; over 2 µg/mL in data set [4]. In data set [5], the “Parasite tissue culture assay HFF” value was over 10 µM.

`CC(C)NCC(O)COc1cccc2ccccc12` (stereo not shown) [propranolol]: the Papp in data set [13] came to 51.1 ×10⁻⁶ cm/s.

On to `Oc1cc(Cn2ccnn2)ccc1Oc1ccc(Cl)cc1Cl` [Compound 9c, 2-(2,4-Dichlorophenoxy)-5-(1H-1,2,3-triazol-1-ylmethyl)phenol], for which, in [1] (setting [14]), the MIC50 worked out at 10 µM (≈ 3.36 µg/mL). The compound further gave a pIC50 in data set [2] of 6.89. In addition, the inhibition at 1 µM in [2] is 93%. The half-maximal inhibitory concentration (IC50) in data set [3] was 4.71 µM and 1.58 µg/mL; in data set [4], over 2 µg/mL. In data set [5], the “Parasite tissue culture assay HFF” value is over 10 µM.
